The subject of assay [1] is Nucleoside diphosphate kinase B (Homo sapiens), P22392 [F60A]. As to the kind of experiment: Binding affinity to NM23-H2 F60A mutant (unknown origin) up to 50 uM by SPR analysis.
Assay [2] has as its system SiHa. As to the kind of experiment: Cell cycle arrest in human SiHa cells assessed as accumulation at G2/M phase at 2 uM after 12 hrs by propidium iodide staining based flow cytometry (reference value: 39 %). It is filed as functional. Summed up: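 SiHa cells plated 24 h, treated at 2 μM for 3–48 h; fixed in ice-cold 70% ethanol overnight, RNase A 20 μg/mL 37 °C 30 min, PI-stained, flow cytometry at 488 nm; phase percentages quantified; at least three experiments.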

In assay [3] the test system is SiHa. As to the kind of experiment: Antitumor activity against human SiHa cells xenografted in BALB/C nude mouse assessed as tumor growth inhibition at 5 mg/kg, ip administered daily after 3 weeks relative to control. It counts as functional. The following applies: 504 h, read-out: TGI.
Assay [4] relates to SiHa. Briefly: Induction of apoptosis in human SiHa cells assessed as necrotic cells at 0.5 uM after 48 hrs by Annexin V-FITC/propidium iodide based flow cytometric analysis (reference value: 0.3%). It is filed as functional. Background: Flow cytometry measures light scatter and fluorescence of single cells or particles in a stream.

The source made the active and inactive calls. The rule behind the calls is not given here.

Chain of Nucleoside diphosphate kinase B (Homo sapiens), P22392 [F60A] (P22392 whole entry F60A): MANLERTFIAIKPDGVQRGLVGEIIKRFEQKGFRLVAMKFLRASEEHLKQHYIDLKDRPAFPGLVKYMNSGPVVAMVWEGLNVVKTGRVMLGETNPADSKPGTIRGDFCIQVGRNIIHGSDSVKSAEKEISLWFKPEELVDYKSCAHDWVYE

Turning to `CN(C)CCCNc1cc2nc3n(c(=O)c2cc1F)CC/C3=C\c1ccc(OCc2ccccc2)cc1O`, in assay [1], the result was inactive. Further, the Activity in the assay with SiHa [2] is reported as 27%; in the assay with SiHa [4], 0.3%. Also, in the assay on SiHa [3], the inhibition in vivo at 5 mg/kg is 64.8%.

(Values after ChEMBL document CHEMBL4017489, “Design, Synthesis, and Evaluation of New Selective NM23-H2 Binders as c-MYC Transcription Inhibitors via Disruption of the NM23-H2/G-Quadruplex Interaction” (J Med Chem, 2017).)
